One may read the Papp A→B as the apparent permeability from the apical to the basolateral side of a cell layer. Lower therefore signals slow passage. A word on the Papp B→A: it is the apparent permeability from the basolateral to the apical side of a cell layer. As usually defined, the Papp is a coefficient for how fast a substance crosses the barrier. The efflux ratio is the permeability from basolateral to apical divided by that in the opposite direction, in the common usage. A word on the EC50: it is the concentration that produces a half-maximal response.

The test system of data set [1] is isolated P-gp. The following applies: ref 7−9; cited from earlier work.
Data set [2] is described as follows: Steady-state fluorescence in CH3OH. Type of data set: physicochemical. The following applies: excitation at 532 nm; for Quantum yield for fluorescence ΦFL: 3 as standard, ±SD. In outline:
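Steady-state emission spectra recorded in CH3OH on a spectrofluorometer with 532 nm excitation. Quantum yield determined relative to a reference rhodamine dye in CH3OH (ΦFL = 0.93).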

Data set [3] can be described thus: Absorption spectra in CH3OH. Type of data set: physicochemical.
Data set [4] has as its system Colo-26 cells. Briefly: Phototoxicity toward Colo-26 cells with tunable dye laser. Type of data set: cell-based, murine. The following applies: for Phototoxicity (in words): 0.15 μM, 5.0 J cm^–2 of laser light; for LD50/EC50 (laser, 1.0 J cm^–2): dark LD50 over EC50 with 1.0 J cm^–2 of laser light.
Data set [5] relates to Colo-26 cells. Put plainly: Combination PDT and doxorubicin in Colo-26 cells. Particulars: for Synergy with Dox upon irradiation (in words): 0.15 μM dye, various Dox concentrations, 1.0 J cm^–2 laser light; for Phototoxicity (in words) in the absence of Dox: 0.15 μM, 1.0 J cm^–2 of 613 nm (15b, 17b) or 611 nm (16b, 18b) laser light, relative to dark controls; for Surviving fraction of the combination vs single treatments (in words) / Surviving fraction: 0.15 μM photosensitizer, 1.0 J cm^–2 of 611 nm light; for Surviving fraction of the combination vs single treatments (in words): 0.5 μM Dox; for Surviving fraction: 1.0 μM Dox; for Dox-only concentration giving the same surviving fraction as the combination: combination: 0.15 μM photosensitizer, 0.05 μM Dox, 1.0 J cm^–2 of light. Type of data set: cell-based, murine. Put shortly: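 Colo-26 cells were seeded at 10 000/well and grown 24 h in RPMI 1640 with 10% FBS. Dye at 0.15 μM (ethanol stock) plus Dox at 0.005–5.0 μM were added together as 10× medium solutions, alongside single-agent wells. After 1 h dark, wells were kept dark or laser-irradiated at λmax (±2 nm), 3.2 mW cm–2, to 1 J cm–2. Fresh medium, 48 h at 37 °C, 5% CO2. SRB assay read at 570 nm; six replicates, ±SD, pairwise […].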

For data set [6], the system named is Colo-26 cells. Briefly: Uptake in Colo-26 cells with and without verapamil by flow cytometry. The following applies: for Uptake relative to the corresponding thioamide derivative: Colo-26 cells, Figure 2; for Increase in uptake in the presence of VER: 0.5 μM dye, 1 h, with vs without 100 μM verapamil, mean fluorescence. Type of data set: cell-based, murine. In outline:
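Colo-26 cells exposed 1 h to 0.5 μM dye with or without 100 μM verapamil, then analysed by flow cytometry with 561 nm excitation and 710 nm emission. Mean cellular fluorescence compared between conditions; error bars SD.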
(In general: In flow cytometry, cells or beads pass a laser one at a time.)

Data set [7] is described as follows: Singlet oxygen yield from 1O2 luminescence at 1270 nm. Type of data set: physicochemical. The following applies: air-saturated CH3OH; ±SD. Put shortly:
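Air-saturated CH3OH solutions in quartz cuvettes. Excitation by 532 nm second harmonic of a nanosecond-pulsed Nd:YAG laser (20 Hz) for time-resolved 1O2 luminescence decay at 1270 nm. Emission collected at 90° through a 950 nm long-pass filter onto an NIR-detector spectrometer. Steady-state NIR emission spectra used a 532 nm diode-pumped solid-state laser.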

The nature of data set [8]: Photostability under continuous illumination. Type of data set: physicochemical. Put shortly: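 Dye in 10% CH3OH/pH 7.4 buffer under continuous tungsten-source illumination at 50 mW cm–2. Loss of dye chromophore was followed as a function of delivered fluence and treated as first-order, giving the fluence for half-loss.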
The conditions of data set [9]: in CH3OH; cited from earlier work.
Data set [10] relates to P-gp. Put plainly: P-gp transport and cell association in MDCKII-MDR1 monolayers. The following applies: dog, MDCK-MDR1, with 24 (LSN 335984), 5 μM. Type of data set: in vitro ADME.
Data set [11] concerns the target P-gp (Homo sapiens, UniProt P08183). The data set is described as above. Type of data set: in vitro ADME. Particulars: dog, MDCK-MDR1.
Data set [12] concerns P-gp. Particulars: 5 μM; cited from earlier work.
Data set [13] has as its system mitochondria of Colo-26 cells. Briefly: Colocalization by ImageStream flow cytometry. Particulars: Colo-26 cells incubated with both agents; ±SD. Type of data set: cell-based, murine. Put shortly: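 Colo-26 cells (5 × 10^5 in 0.5 mL medium) co-incubated 15 min with MitoTracker Green and MitoTracker Red. Cells were then centrifuged, and medium replaced with Hanks PBS. Resuspended cells kept on ice and imaged by ImageStream (480–560 and 642–745 nm channels; MTG excited at 488 nm). Per-cell similarity was a log-transformed Pearson correlation of spatially correlated pixel intensities over the whole cell, averaged over 1300 cells.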

[14] abbreviates: 350–800 nm light at 50 mW cm^–2, 10% CH3OH in pH 7.4 buffer.

Where “and” joins values, the source holds several entries; their conditions need not be identical. Equal entries are not always repeated. Entries after “also recorded” stand apart in the source; their conditions may differ. A value given as a limit tells only on which side of the number the result lay.

Chain of P-gp (Homo sapiens, UniProt P08183) (P08183 whole entry): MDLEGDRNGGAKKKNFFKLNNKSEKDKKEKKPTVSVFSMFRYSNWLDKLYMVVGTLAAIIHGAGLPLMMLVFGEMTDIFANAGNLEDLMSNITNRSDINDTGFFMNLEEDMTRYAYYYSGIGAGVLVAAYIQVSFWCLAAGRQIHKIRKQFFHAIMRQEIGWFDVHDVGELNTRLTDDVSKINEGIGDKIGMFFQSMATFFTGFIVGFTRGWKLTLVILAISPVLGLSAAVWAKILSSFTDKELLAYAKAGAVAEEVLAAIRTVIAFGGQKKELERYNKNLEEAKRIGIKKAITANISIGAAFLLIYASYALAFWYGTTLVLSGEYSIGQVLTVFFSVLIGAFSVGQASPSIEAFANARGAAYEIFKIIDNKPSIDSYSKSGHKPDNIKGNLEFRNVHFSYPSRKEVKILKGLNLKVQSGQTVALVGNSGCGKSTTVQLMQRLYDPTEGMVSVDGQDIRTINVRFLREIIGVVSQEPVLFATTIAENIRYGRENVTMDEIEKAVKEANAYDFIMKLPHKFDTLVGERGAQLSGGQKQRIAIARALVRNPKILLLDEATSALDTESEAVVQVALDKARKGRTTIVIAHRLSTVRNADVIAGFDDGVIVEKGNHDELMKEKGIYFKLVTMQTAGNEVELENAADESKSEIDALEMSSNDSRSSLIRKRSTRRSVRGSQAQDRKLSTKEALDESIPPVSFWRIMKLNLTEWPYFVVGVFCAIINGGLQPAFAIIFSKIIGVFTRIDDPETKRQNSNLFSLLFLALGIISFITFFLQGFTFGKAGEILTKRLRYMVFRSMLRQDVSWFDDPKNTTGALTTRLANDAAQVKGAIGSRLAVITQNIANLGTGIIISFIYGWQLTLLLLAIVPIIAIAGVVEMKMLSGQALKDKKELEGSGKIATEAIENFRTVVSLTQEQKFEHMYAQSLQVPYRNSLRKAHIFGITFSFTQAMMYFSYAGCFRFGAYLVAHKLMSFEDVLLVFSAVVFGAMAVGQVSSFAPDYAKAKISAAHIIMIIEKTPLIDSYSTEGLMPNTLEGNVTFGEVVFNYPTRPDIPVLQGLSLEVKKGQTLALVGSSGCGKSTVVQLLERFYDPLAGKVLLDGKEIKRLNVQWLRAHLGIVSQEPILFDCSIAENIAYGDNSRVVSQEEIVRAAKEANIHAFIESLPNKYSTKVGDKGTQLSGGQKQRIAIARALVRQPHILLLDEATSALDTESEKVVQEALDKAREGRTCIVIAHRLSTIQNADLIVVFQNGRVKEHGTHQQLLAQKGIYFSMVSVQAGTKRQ

With tetramethylrosamine [1 (E = O)], the “Transport rate relative to rhodamine 123 (2) or rhodamine 6G (3)” value in data set [1] was 5- to 10 fold.

For the molecule `CCN(CC)C(=O)c1ccc(-c2c3ccc(=[N+](C)C)cc-3[se]c3cc4c(cc23)C(C)(C)CCN4C)s1.[Cl-]` [15b, 9-(5-(Diethylcarbamoyl)thiophen-2-yl) Selenorhodamine], in [2], the “Fluorescence emission maximum λFL” value stood at 636 nm and the “Quantum yield for fluorescence ΦFL” value came out at 0.009 ± 0.001. Besides, in data set [3], the “Absorption maximum λmax” value was found to be 609 nm and the “Molar extinction coefficient ε” value is 7.18 × 10^4 M^–1 cm^–1. In data set [4], the “Phototoxicity (in words)” value is on record as “some phototoxicity” and the “LD50/EC50 (laser, 1.0 J cm^–2)” value amounted to 22. In [5], the “Synergy with Dox upon irradiation (in words)” value (“Synergy” for short) was “No synergy; also recorded: do not show significant synergistic effects” and the “Phototoxicity (in words) in the absence of Dox” value (“Phototoxicity … of Dox” below) is listed as “no significant phototoxicity”. Further, the “Uptake relative to the corresponding thioamide derivative” value in [6] is 40–50%. In [7], the “Quantum yield for the generation of singlet oxygen Φ(1O2)” value (“Quantum yield for the generation” for short) is on record as 0.50 ± 0.03.

As for `CCN(CC)C(=S)c1ccc(-c2c3ccc(=[N+](C)C)cc-3[se]c3cc4c(cc23)C(C)(C)CCN4C)s1.[Cl-]` [16b, 9-(5-(Diethylcarbamothioyl)thiophen-2-yl) Selenorhodamine], in data set [2], the “Fluorescence emission maximum λFL” value came out at 635 nm and the “Quantum yield for fluorescence ΦFL” value stood at 0.008 ± 0.001. Also, in data set [3], the “Absorption maximum λmax” value worked out at 608 nm and the “Molar extinction coefficient ε” value is listed as 9.78 × 10^4 M^–1 cm^–1. Also, the “LD50/EC50 (laser, 1.0 J cm^–2)” value in data set [4] was above 55. In data set [5], the “Synergy” value is recorded as “synergistic effects”, the “Surviving fraction of the combination vs single treatments (in words)” value is reported as “statistically significant decrease”, the Surviving fraction is reported as at most 0.20 and the “Phototoxicity … of Dox” value is “some phototoxicity”. The “Dox-only concentration giving the same surviving fraction as the combination” value in data set [5] was 0.5 µM. Further, the “Fluence after which half of the dye chromophore is lost” value (“Fluence after which half” for short) in data set [8] (setting [14]) is recorded as around 230 J cm^–2. The “Increase in uptake in the presence of VER” value in data set [6] was 1.3- to 2 fold and 2 fold. In addition, in data set [7], the “Quantum yield for the generation” value was 0.54 ± 0.03.

Take `CC/N=c1\cc2oc3cc(NCC)c(C)cc3c(-c3ccccc3C(=O)OCC)c-2cc1C` [compound 3, rhodamine 6G]: in data set [9], the “Quantum yield for fluorescence ΦFL (standard)” value is recorded as 0.93.

With `CN1CCC(C)(C)c2cc3c(-c4ccc(C(=O)N5CCCCC5)s4)c4ccc(=[N+](C)C)cc-4[se]c3cc21.[Cl-]` [17b, 9-(5-(Piperidylcarbamoyl)thiophen-2-yl) Selenorhodamine], in data set [2], the “Fluorescence emission maximum λFL” value is given as 634 nm and the “Quantum yield for fluorescence ΦFL” value is 0.009 ± 0.001. Moreover, in data set [3], the “Absorption maximum λmax” value worked out at 609 nm and the “Molar extinction coefficient ε” value is recorded as 8.73 × 10^4 M^–1 cm^–1. For the same molecule, in [10], the Papp A→B at 1 h, 5 μM was 0.1 ± 0.01 ×10⁻⁶ cm/s; the Papp B→A at 1 h, 5 μM is 1.11 ± 0.02 ×10⁻⁶ cm/s; the Papp at 1 h, 5 μM is around 0.6 ×10⁻⁶ cm/s. In data set [11], the Papp A→B at 1 h, 5 μM worked out at 0.09 ± 0.03 ×10⁻⁶ cm/s; the Papp B→A at 1 h, 5 μM came out at 16.4 ± 0.4 ×10⁻⁶ cm/s; the efflux ratio at 1 h, 5 μM was determined as 182. In data set [4], the “Phototoxicity (in words)” value was “little if any phototoxicity” and the “LD50/EC50 (laser, 1.0 J cm^–2)” value was 26. Further, the EC50 in [4] (Mus musculus, 48 h, read-out: EC50 (λmax ± 2 nm), 0.5 J cm^–2) was above 500 nM. Moreover, in data set [5], the “Synergy” value was “No synergy; also recorded: do not show significant synergistic effects” and the “Phototoxicity … of Dox” value was “no significant phototoxicity”. In addition, the “Uptake relative to the corresponding thioamide derivative” value in [6] is 40–50%. Besides, in data set [7], the “Quantum yield for the generation” value is on record as 0.48 ± 0.03.

Take `O[C@@H](COc1cccc2ncccc12)CN1CCN([C@@H]2c3ccccc3[C@@H]3[C@H](c4ccccc42)C3(Cl)Cl)CC1` [compound 24]: the “P-gp inhibition (in words)” value in data set [12] is given as “completely inhibits P-gp”.

As to `CN1CCC(C)(C)c2cc3c(-c4ccc(C(=S)N5CCCCC5)s4)c4ccc(=[N+](C)C)cc-4[se]c3cc21.[Cl-]` [18b, 9-(5-(Piperidylcarbamothioyl)thiophen-2-yl) Selenorhodamine], in data set [2], the “Fluorescence emission maximum λFL” value is 634 nm and the “Quantum yield for fluorescence ΦFL” value amounted to 0.008 ± 0.001. In data set [3], the “Absorption maximum λmax” value came out at 608 nm and the “Molar extinction coefficient ε” value is 8.11 × 10^4 M^–1 cm^–1. In addition, in data set [10], the Papp A→B at 1 h, 5 μM was 0.17 ± 0.02 ×10⁻⁶ cm/s; the Papp B→A at 1 h, 5 μM stood at 0.18 ± 0.01 ×10⁻⁶ cm/s; the apparent permeability coefficient (Papp) at 1 h, 5 μM is around 0.2 ×10⁻⁶ cm/s. Besides, in data set [11], the Papp A→B at 1 h, 5 μM amounted to 0.19 ± 0.05 ×10⁻⁶ cm/s; the Papp B→A at 1 h, 5 μM amounted to 2.9 ± 0.3 ×10⁻⁶ cm/s; the efflux ratio at 1 h, 5 μM is 15. Further, the “LD50/EC50 (laser, 1.0 J cm^–2)” value in data set [4] is above 55. Also, in [5], the “Synergy” value is on record as “synergistic effects”, the “Surviving fraction of the combination vs single treatments (in words)” value was “statistically significant decrease”, the Surviving fraction was at most 0.20 and the “Phototoxicity … of Dox” value was “some phototoxicity”. Moreover, in data set [5], the “Dox-only concentration giving the same surviving fraction as the combination” value amounted to 0.3 µM. Further, the “Fluence after which half” value in data set [8] (setting [14]) is listed as around 230 J cm^–2. Moreover, in data set [8] (500–800 nm light at 50 mW cm^–2, 10% CH3OH in pH 7.4 buffer), the “Fluence after which half” value is around 850 J cm^–2. The “Increase in uptake in the presence of VER” value in [6] is 1.3- to 2 fold and 2 fold. In data set [7], the “Quantum yield for the generation” value was found to be 0.44 ± 0.03.

`C[n+]1c(C=CC=C2N(Cc3ccc(CCl)cc3)c3cc(Cl)c(Cl)cc3N2Cc2ccc(CCl)cc2)oc2ccccc21.[Cl-]` [MTG, 2-[3-[5,6-dichloro-1,3-bis[[4-(chloromethyl)phenyl]methyl]-1,3-dihydro-2H-benzimidazol-2-ylidene]-1-propenyl]-3-methylbenzoxazolium chloride]: in data set [13], the “Mean bright detail similarity score with MTR” value was found to be 2.0 ± 0.8.

These data come from article PMC4207532 (Journal of Medicinal Chemistry, 2014).
